Assay results taken from ChEMBL document CHEMBL1146510, “New cytotoxic naphthopyrane derivatives from Adenaria floribunda” (2004).
Converted amounts (≈) assume the structure as drawn.

Tests used:
Format in all cases: functional
MCF7 = assay: Cytotoxicity against human MCF7 cells
Outline: (§1)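 Human cancer cell lines tested: MCF-7 (breast), H-460 (lung) and SF-268 (central nervous system). Cytotoxicity was run by a previously published cell-line screening method. The same three lines were used to follow activity through fractionation.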

NCI-H460 = assay: Cytotoxicity against human H460 cells; outline: as §1
SF-268 = assay: Cytotoxicity against human SF268 cells; outline: as §1

COc1c(CC=C(C)C)c(O)c2c(O)c3c(cc2c1CC=C(C)C)O[C@H](C)CC3=O [ADENAFLORINE A]
GI50 (MCF7): 0.24 µg/mL (≈ 0.585 µM)
GI50 (NCI-H460): 0.16 µg/mL (≈ 0.39 µM)
GI50 (SF-268): 0.13 µg/mL (≈ 0.317 µM)

COc1c(CC=C(C)C)c(O)c2c(O)c3c(=O)cc(C)oc3cc2c1CC=C(C)C [ADENAFLORINE B]
GI50 (MCF7): 4.3 µg/mL (≈ 10.5 µM)
GI50 (NCI-H460): 2.9 µg/mL (≈ 7.1 µM)
GI50 (SF-268): 3.9 µg/mL (≈ 9.55 µM)

CC(=O)c1c2c(c3cc(OCC=C(C)C)c(CC=C(C)C)c(O)c3c1O)C=CC(C)(C)O2 [ADENAFLORINE C]
GI50 (MCF7): 1.2 µg/mL (≈ 2.75 µM)
GI50 (NCI-H460): 1.1 µg/mL (≈ 2.52 µM)
GI50 (SF-268): 1.4 µg/mL (≈ 3.21 µM)

CC(=O)c1c(O)c(CC=C(C)C)c2cc(OCC=C(C)C)c3c(c2c1O)OC(C)(C)C=C3 [ADENAFLORINE D]
GI50 (MCF7): > 10 µg/mL
GI50 (NCI-H460): 9.3 µg/mL (≈ 21.3 µM)
GI50 (SF-268): > 10 µg/mL
